Laboratory results taken from ChEMBL document CHEMBL1152990, “The mechanism of action of beta-D-2'-deoxy-2'-fluoro-2'-C-methylcytidine involves a second metabolic pathway leading to beta-D-2'-deoxy-2'-fluoro-2'-C-methyluridine 5'-triphosphate, a potent inhibitor of the hepatitis C virus RNA-dependent RNA polymerase” (Antimicrob Agents Chemother, 2008).
Activity calls are given as the source filed them. The calls are words filed in the database; no cut-off is given here.

Tests used:
Hepatitis C virus [1] = assay: Antiviral activity against wild type HCV infected in human HuH7 cells assessed as inhibition of viral RNA replication after 4 days by replicon assay in absence of DCTD inhibitor zedularine; assay type: functional; conditions: Hepacivirus hominis; Huh-7
In short: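 Clone A Huh-7 replicon cells at 1,500 cells/well, without G418. Threefold serial compound dilutions were given with or without 100 μM zebularine, for 4 days at 37°C in 5% CO2. Replicon RNA was quantified by single-step multiplex RT-PCR, and activity was taken as ΔCT relative to the no-drug control.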

Hepatitis C virus [2] = assay: Antiviral activity against HCV harboring NS5B polymerase S282T mutation infected in human HuH7 cells assessed as inhibition of viral RNA replication after 4 days by replicon assay in absence of DCTD inhibitor zedularine; assay type: functional; conditions: Hepacivirus hominis; Huh-7
In short: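 Huh-7 clone A subgenomic replicon cells carrying NS5B S282T (selected by serial passage with 2′-C-methyladenosine) were seeded at 1,500 cells/well without G418. Threefold compound dilutions were added alone or with 100 μM zebularine, followed by 4 days at 37°C, 5% CO2. Replicon RNA was quantified by single-step multiplex RT-PCR, and activity was taken as ΔCT versus the no-drug control to give EC90.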

Huh-7 [3] = assay: Ratio of Kcat to Km for cloned NDPK in human HuH7 cells assessed as formation of […] triphosphate by spectrophotometry; assay type: cell-based
Hepacivirus hominis [4] = assay: Ratio of Ki to Km for wild type HCV NS5B polymerase
In short: (§1)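 De novo RNA synthesis by NS5B lacking 21 C-terminal residues, in 50 mM HEPES pH 7.5 with 5 mM MgCl2 and 2 mM DTT at 27°C. Template was unprimed minus-IRES RNA, 2.8 μg each of enzyme and template. CTP 10 μM, ATP and GTP 100 μM; 32P-UTP and inhibitor were varied. Aliquots were quenched with EDTA/NaCl/citrate.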

Hepacivirus hominis [5] = assay: Activity of wild type HCV NS5B polymerase; in short: as §1
[6] = system: RNA-directed RNA polymerase (Hepacivirus hominis), O39930 [S282T]; assay: Ratio of Ki to Km for HCV NS5B polymerase S282T mutant
In short: (§2)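 Recombinant HCV NS5B S282T (21-aa C-terminally truncated, E. coli-expressed, metal-affinity purified) in a de novo steady-state RNA synthesis assay on an unprimed minus-IRES RNA template. Run at 27°C in 50 mM HEPES pH 7.5 with 5 mM MgCl2 and 2 mM DTT. For the CTP analog, UTP/GTP/ATP were fixed at 10/100/100 μM while 32P-CTP and the inhibitor were varied. For the UTP analog, CTP/ATP/GTP were fixed at 10/100/100 μM while 32P-UTP and the inhibitor were varied.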

Hepacivirus hominis [7] = assay: Fold resistance, ratio of Ki/Km for HCV NS5B polymerase S282T mutant to Ki/Km for wild type HCV NS5B polymerase
In short: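 Ki and Km were measured for wild-type and S282T NS5B (C-terminal Δ21) by steady-state de novo RNA synthesis. Conditions were an unprimed minus-IRES template, 27°C, 50 mM HEPES pH 7.5, 5 mM MgCl2, 2 mM DTT, and varied 32P-labelled natural NTP with varied inhibitor. Fold resistance = (Ki/Km mutant)/(Ki/Km wild type).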

[8] = system: C[C@@]1(F)[C@H](O)[C@@H](COP(=O)(O)OP(=O)(O)OP(=O)(O)O)O[C@H]1n1ccc(=O)[nH]c1=O; assay: (§3) Activity of HCV NS5B polymerase S282T mutant; conditions: Hepacivirus hominis; in short: as §2
[9] = system: C[C@@]1(F)[C@H](O)[C@@H](COP(=O)(O)OP(=O)(O)OP(=O)(O)O)O[C@H]1n1ccc(N)nc1=O; assay: as §3; conditions: Hepacivirus hominis; in short: as §2
Huh-7 [10] = assay: Activity of cloned NDPK in human HuH7 cells assessed as formation of uridine triphosphate by spectrophotometry; assay type: cell-based
In short: (§4)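 Recombinant human kinase read out by PK/LDH coupling, following NADH oxidation at 340 nm. Rates were measured over varied substrate levels and fitted for steady-state parameters.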

Huh-7 [11] = assay: Ratio of Kcat to Km for cloned NDPK in human HuH7 cells assessed as formation of uridine triphosphate by spectrophotometry; assay type: cell-based; in short: as §4
[12] = biological target: T1, Phosphoglycerate kinase (Saccharomyces cerevisiae S288c) (UniProt P00560); assay: Activity of yeast 3-phosphoglycerate kinase assessed as formation of RO2433 triphosphate at 200 uM
T1 sequence (whole entry): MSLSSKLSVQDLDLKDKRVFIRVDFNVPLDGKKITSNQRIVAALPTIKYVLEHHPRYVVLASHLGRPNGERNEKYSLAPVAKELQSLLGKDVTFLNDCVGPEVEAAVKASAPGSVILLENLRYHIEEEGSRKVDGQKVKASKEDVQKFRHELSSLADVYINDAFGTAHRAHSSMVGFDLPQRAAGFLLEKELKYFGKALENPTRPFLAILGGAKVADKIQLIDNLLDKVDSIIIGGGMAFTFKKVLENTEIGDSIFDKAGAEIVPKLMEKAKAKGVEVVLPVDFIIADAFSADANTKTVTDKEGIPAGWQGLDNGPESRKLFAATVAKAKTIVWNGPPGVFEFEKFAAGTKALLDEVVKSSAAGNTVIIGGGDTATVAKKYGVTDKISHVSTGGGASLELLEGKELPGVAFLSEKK

[13] = biological target: Creatine kinase M-type (Homo sapiens) (UniProt P06732); assay: Activity of human creatine kinase isoform MM assessed as formation of RO2433 triphosphate at 200 uM
Homo sapiens = organism: Homo sapiens; assay: Activity of human creatine kinase isoform MB assessed as formation of RO2433 triphosphate at 200 uM
[14] = biological target: Creatine kinase B-type (Homo sapiens) (UniProt P12277); assay: Activity of human creatine kinase isoform BB assessed as formation of RO2433 triphosphate at 200 uM
Huh-7 [15] = assay: Ratio of Kcat to Km for cloned NDPK in human HuH7 cells assessed as formation of RO2433 triphosphate by spectrophotometry; assay type: cell-based; in short: as §4
[16] = system: C[C@@]1(F)[C@H](O)[C@@H](CO)O[C@H]1n1ccc(N)nc1=O; assay: Ratio of Kcat to Km for cloned 2'-deoxycytidine kinase in human HepG2 cells assessed as formation of formation of […] monophosphate by spectrophotometry; assay type: cell-based
[17] = biological target: T2, Uridine-cytidine kinase 1 (Homo sapiens) (UniProt Q9HA47); assay: Activity of cloned uridine-cytidine kinase 1 in human HuH7 cells up to 1 mM; assay type: cell-based; conditions: Huh-7
T2 sequence (whole entry): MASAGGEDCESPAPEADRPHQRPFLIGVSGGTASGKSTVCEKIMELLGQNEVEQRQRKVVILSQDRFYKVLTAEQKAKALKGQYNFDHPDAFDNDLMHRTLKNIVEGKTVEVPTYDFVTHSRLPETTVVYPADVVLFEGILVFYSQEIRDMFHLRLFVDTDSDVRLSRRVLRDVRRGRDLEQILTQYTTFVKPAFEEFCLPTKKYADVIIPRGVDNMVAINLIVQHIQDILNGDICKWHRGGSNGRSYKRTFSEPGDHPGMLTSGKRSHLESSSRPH

[18] = biological target: Deoxycytidine kinase (Homo sapiens) (UniProt P27707); assay: Activity of cloned deoxycytidine kinase in human HepG2 cells up to 1 mM; assay type: cell-based
[19] = biological target: T3, Thymidine kinase, cytosolic (Homo sapiens) (UniProt P04183); assay: Activity of thymidine kinase 1 up to 1 mM
T3 sequence (whole entry): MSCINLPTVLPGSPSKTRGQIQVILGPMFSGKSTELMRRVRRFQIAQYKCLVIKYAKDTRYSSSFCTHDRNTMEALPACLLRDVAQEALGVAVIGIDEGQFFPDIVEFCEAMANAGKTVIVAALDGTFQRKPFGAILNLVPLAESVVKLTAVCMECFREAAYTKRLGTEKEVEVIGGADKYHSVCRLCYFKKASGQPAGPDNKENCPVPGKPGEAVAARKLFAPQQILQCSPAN

[20] = biological target: T4, Thymidine kinase 2, mitochondrial (Homo sapiens) (UniProt O00142); assay: Activity of thymidine kinase 2 up to 1 mM
T4 sequence (whole entry): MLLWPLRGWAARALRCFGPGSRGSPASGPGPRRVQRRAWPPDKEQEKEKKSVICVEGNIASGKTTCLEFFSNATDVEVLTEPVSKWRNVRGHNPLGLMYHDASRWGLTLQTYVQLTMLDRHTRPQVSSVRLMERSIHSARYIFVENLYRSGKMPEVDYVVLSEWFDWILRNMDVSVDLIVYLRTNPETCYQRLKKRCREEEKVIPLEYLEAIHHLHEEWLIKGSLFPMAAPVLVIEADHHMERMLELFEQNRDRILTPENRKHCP

Chain of Creatine kinase B-type (Homo sapiens) (P12277 whole entry, canonical isoform): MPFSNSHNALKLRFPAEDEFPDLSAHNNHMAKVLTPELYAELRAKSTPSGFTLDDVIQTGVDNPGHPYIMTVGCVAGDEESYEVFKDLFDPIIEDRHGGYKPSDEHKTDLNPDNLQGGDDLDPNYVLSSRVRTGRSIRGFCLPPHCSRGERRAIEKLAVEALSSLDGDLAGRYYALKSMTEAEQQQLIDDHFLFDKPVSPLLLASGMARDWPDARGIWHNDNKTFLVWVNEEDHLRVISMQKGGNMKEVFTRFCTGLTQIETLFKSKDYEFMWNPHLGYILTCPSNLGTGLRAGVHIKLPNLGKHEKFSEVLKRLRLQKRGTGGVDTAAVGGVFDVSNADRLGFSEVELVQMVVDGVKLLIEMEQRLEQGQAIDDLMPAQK
Chain of Creatine kinase M-type (Homo sapiens) (P06732 whole entry, canonical isoform): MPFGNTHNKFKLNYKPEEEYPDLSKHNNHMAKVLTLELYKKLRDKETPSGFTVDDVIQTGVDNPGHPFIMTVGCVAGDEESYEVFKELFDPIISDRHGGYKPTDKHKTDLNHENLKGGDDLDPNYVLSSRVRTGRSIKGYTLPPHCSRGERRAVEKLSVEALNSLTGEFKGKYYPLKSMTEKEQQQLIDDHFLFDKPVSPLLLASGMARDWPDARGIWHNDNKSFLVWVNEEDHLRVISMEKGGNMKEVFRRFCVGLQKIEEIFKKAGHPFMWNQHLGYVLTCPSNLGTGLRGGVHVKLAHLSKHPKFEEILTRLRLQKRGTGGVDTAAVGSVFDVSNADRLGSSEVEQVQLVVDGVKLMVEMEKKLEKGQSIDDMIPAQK
Chain of Deoxycytidine kinase (Homo sapiens) (P27707 whole entry, looked up): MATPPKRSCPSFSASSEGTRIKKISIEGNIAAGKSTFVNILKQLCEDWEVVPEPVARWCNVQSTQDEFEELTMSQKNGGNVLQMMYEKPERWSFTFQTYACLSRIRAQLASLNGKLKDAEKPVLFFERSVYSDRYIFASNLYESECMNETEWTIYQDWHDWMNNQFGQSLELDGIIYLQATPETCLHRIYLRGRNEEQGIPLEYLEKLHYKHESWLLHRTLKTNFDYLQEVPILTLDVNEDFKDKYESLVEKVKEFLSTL
Chain of Deoxycytidine kinase (Homo sapiens), P27707 (P27707 whole entry): as the sequence (P27707 whole entry, looked up) above

Compound: C[C@@]1(F)[C@H](O)[C@@H](COP(=O)(O)O)O[C@H]1n1ccc(=O)[nH]c1=O
- Activity (Hepatitis C virus [1]): Active
- Activity (Hepatitis C virus [2]): Active

Compound: C[C@@]1(F)[C@H](O)[C@@H](COP(=O)(O)OP(=O)(O)O)O[C@H]1n1ccc(N)nc1=O
- kcat/Km (Huh-7 [3]): 0.015 µM⁻¹ s⁻¹

Compound: C[C@@]1(F)[C@H](O)[C@@H](COP(=O)(O)OP(=O)(O)OP(=O)(O)O)O[C@H]1n1ccc(N)nc1=O
- Ki/Km (Hepacivirus hominis [4]): 0.8
- Km (Hepacivirus hominis [5]): 0.074 µM
- Ki/Km [6]: 6
- Ratio (Hepacivirus hominis [7]): 7.5

Compound: C[C@@]1(F)[C@H](O)[C@@H](COP(=O)(O)OP(=O)(O)OP(=O)(O)O)O[C@H]1n1ccc(=O)[nH]c1=O
- Ki/Km (Hepacivirus hominis [4]): 6.2
- Ki/Km [6]: 147
- Ratio (Hepacivirus hominis [7]): 23.7

Compound: RNA-directed RNA polymerase (Hepacivirus hominis), O39930 S282T
- Km [8]: 0.15 µM
- Km [9]: 0.052 µM

Compound: O=c1ccn([C@@H]2O[C@H](COP(=O)(O)OP(=O)(O)O)[C@@H](O)[C@H]2O)c(=O)[nH]1
- Km (Huh-7 [10]): 156 µM
- kcat (Huh-7 [10]): 145 s⁻¹
- kcat/Km (Huh-7 [11]): 0.93 µM⁻¹ s⁻¹

Compound: C[C@@]1(F)[C@H](O)[C@@H](COP(=O)(O)OP(=O)(O)O)O[C@H]1n1ccc(=O)[nH]c1=O
- Activity [12]: inactive
- Activity [13]: inactive
- Activity (Homo sapiens): inactive
- Activity [14]: inactive
- kcat/Km (Huh-7 [15]): 0.046 µM⁻¹ s⁻¹

Compound: Deoxycytidine kinase (Homo sapiens), P27707
- kcat/Km [16]: 1.9 ×10⁻⁴ /µM/s

Compound: C[C@@]1(F)[C@H](O)[C@@H](CO)O[C@H]1n1ccc(=O)[nH]c1=O
- Activity [17]: inactive
- Activity [18]: inactive
- Activity [19]: inactive
- Activity [20]: inactive
